# Measurements from ChEMBL document CHEMBL1124793, “Comparative reactivity of 1-carba-1-dethiacephalosporins with cephalosporins” (J Med Chem, 1990).
# Tested on: Providencia rettgeri
# Experiment: In vitro inhibitory activity against Proteus rettgeri C24
# Format: functional
# Summary of the method: (§1)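 Agar dilution: compounds were diluted in 0.1 M phosphate buffer, pH 7.0, and mixed at 50 °C into Mueller–Hinton agar with 1% Bacto-Supplement C. Fresh overnight cultures were diluted to about 1 × 10^4 cells/μL and spotted at 1 μL. Plates were incubated overnight at 35 °C in ambient air. MIC (μg/mL) was the lowest concentration preventing visible growth.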
row,SMILES,MIC
1,O=C(COc1ccccc1)N[C@@H]1C(=O)N2C(C(=O)O)=C(Cl)CS[C@H]12,128 µg/mL
2,CO/N=C(\C(=O)N[C@@H]1C(=O)N2C(C(=O)[O-])=C(C[n+]3ccccc3)CS[C@H]12)c1csc(N)n1,0.03 µg/mL
3,CO/N=C(\C(=O)N[C@@H]1C(=O)N2C(C(=O)O)=CCC[C@H]12)c1csc(N)n1,0.008 µg/mL
4,CO/N=C(\C(=O)N[C@@H]1C(=O)N2C(C(=O)O)=CCS[C@H]12)c1csc(N)n1 [CEFTIZOXIME],0.008 µg/mL
5,CS(=O)(=O)OC1=C(C(=O)O)N2C(=O)[C@@H](NC(=O)COc3ccccc3)[C@H]2SC1,128 µg/mL

# Tested on: Escherichia coli
# Experiment: Inhibitory activity against Escherichia coli EC14
# Format: functional
# Summary of the method: as §1
row,SMILES,MIC
1,CS(=O)(=O)OC1=C(C(=O)O)N2C(=O)[C@@H](NC(=O)COc3ccccc3)[C@H]2SC1,64 µg/mL

# Tested on: not listed separately
# Experiment: Half-life is evaluated
# Format: ADME
# Summary of the method: (§2)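 Parent β-lactam loss followed by HPLC, starting at 3.9 × 10^-4–1 × 10^-3 M, at 35 °C and μ = 0.5. pH was held at 10 by a pH-stat adding NaOH. Pseudo-first-order rate constants were derived, with half-lives from these rates. Some runs were done at pH 11, and the constant was taken as 1/10 of the observed value, assuming proportionality to [OH].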
row,SMILES,half-life
1,O=C(COc1ccccc1)N[C@@H]1C(=O)N2C(C(=O)O)=C(Cl)CS[C@H]12,46.4 min
2,CO/N=C(\C(=O)N[C@@H]1C(=O)N2C(C(=O)[O-])=C(C[n+]3ccccc3)CS[C@H]12)c1csc(N)n1,22.5 min
3,CO/N=C(\C(=O)N[C@@H]1C(=O)N2C(C(=O)O)=CCC[C@H]12)c1csc(N)n1,7380 min
4,CO/N=C(\C(=O)N[C@@H]1C(=O)N2C(C(=O)O)=CCS[C@H]12)c1csc(N)n1 [CEFTIZOXIME],365 min
5,CS(=O)(=O)OC1=C(C(=O)O)N2C(=O)[C@@H](NC(=O)COc3ccccc3)[C@H]2SC1,21.8 min

# Tested on: Streptococcus pyogenes
# Experiment: In vitro inhibitory activity against Streptococcus pyogenes Park
# Format: functional
# Summary of the method: as §1
row,SMILES,MIC
1,O=C(COc1ccccc1)N[C@@H]1C(=O)N2C(C(=O)O)=C(Cl)CS[C@H]12,0.25 µg/mL
2,CO/N=C(\C(=O)N[C@@H]1C(=O)N2C(C(=O)[O-])=C(C[n+]3ccccc3)CS[C@H]12)c1csc(N)n1,0.03 µg/mL
3,CO/N=C(\C(=O)N[C@@H]1C(=O)N2C(C(=O)O)=CCC[C@H]12)c1csc(N)n1,0.015 µg/mL
4,CO/N=C(\C(=O)N[C@@H]1C(=O)N2C(C(=O)O)=CCS[C@H]12)c1csc(N)n1 [CEFTIZOXIME],0.015 µg/mL
5,CS(=O)(=O)OC1=C(C(=O)O)N2C(=O)[C@@H](NC(=O)COc3ccccc3)[C@H]2SC1,0.015 µg/mL

# Tested on: Pseudomonas aeruginosa
# Experiment: In vitro inhibitory activity against Pseudomonas aeruginosa X258
# Format: functional
# Summary of the method: as §1
row,SMILES,MIC
1,O=C(COc1ccccc1)N[C@@H]1C(=O)N2C(C(=O)O)=C(Cl)CS[C@H]12,128 µg/mL
2,CO/N=C(\C(=O)N[C@@H]1C(=O)N2C(C(=O)[O-])=C(C[n+]3ccccc3)CS[C@H]12)c1csc(N)n1,2 µg/mL
3,CO/N=C(\C(=O)N[C@@H]1C(=O)N2C(C(=O)O)=CCC[C@H]12)c1csc(N)n1,32 µg/mL
4,CO/N=C(\C(=O)N[C@@H]1C(=O)N2C(C(=O)O)=CCS[C@H]12)c1csc(N)n1 [CEFTIZOXIME],32 µg/mL
5,CS(=O)(=O)OC1=C(C(=O)O)N2C(=O)[C@@H](NC(=O)COc3ccccc3)[C@H]2SC1,128 µg/mL

# Tested on: Staphylococcus aureus
# Experiment: In vitro inhibitory activity against Staphylococcus aureus X1.1
# Format: functional
# Summary of the method: as §1
row,SMILES,MIC
1,O=C(COc1ccccc1)N[C@@H]1C(=O)N2C(C(=O)O)=C(Cl)CS[C@H]12,0.25 µg/mL
2,CO/N=C(\C(=O)N[C@@H]1C(=O)N2C(C(=O)[O-])=C(C[n+]3ccccc3)CS[C@H]12)c1csc(N)n1,1 µg/mL
3,CO/N=C(\C(=O)N[C@@H]1C(=O)N2C(C(=O)O)=CCC[C@H]12)c1csc(N)n1,16 µg/mL
4,CO/N=C(\C(=O)N[C@@H]1C(=O)N2C(C(=O)O)=CCS[C@H]12)c1csc(N)n1 [CEFTIZOXIME],4 µg/mL
5,CS(=O)(=O)OC1=C(C(=O)O)N2C(=O)[C@@H](NC(=O)COc3ccccc3)[C@H]2SC1,0.125 µg/mL

# Tested on: Escherichia coli
# Experiment: In vitro inhibitory activity against Escherichia coli EC14
# Format: functional
# Summary of the method: as §1
row,SMILES,MIC
1,O=C(COc1ccccc1)N[C@@H]1C(=O)N2C(C(=O)O)=C(Cl)CS[C@H]12,64 µg/mL
2,CO/N=C(\C(=O)N[C@@H]1C(=O)N2C(C(=O)[O-])=C(C[n+]3ccccc3)CS[C@H]12)c1csc(N)n1,0.03 µg/mL
3,CO/N=C(\C(=O)N[C@@H]1C(=O)N2C(C(=O)O)=CCC[C@H]12)c1csc(N)n1,0.008 µg/mL
4,CO/N=C(\C(=O)N[C@@H]1C(=O)N2C(C(=O)O)=CCS[C@H]12)c1csc(N)n1 [CEFTIZOXIME],0.015 µg/mL

# Tested on: not listed separately
# Experiment: Pseudo-first-order rate constant at pH 10 and 35 degrees Centigrade
# Format: ADME
# Summary of the method: as §2
row,SMILES,K
1,O=C(COc1ccccc1)N[C@@H]1C(=O)N2C(C(=O)O)=C(Cl)CS[C@H]12,0.895 h⁻¹
2,CO/N=C(\C(=O)N[C@@H]1C(=O)N2C(C(=O)[O-])=C(C[n+]3ccccc3)CS[C@H]12)c1csc(N)n1,1.85 h⁻¹
3,CO/N=C(\C(=O)N[C@@H]1C(=O)N2C(C(=O)O)=CCC[C@H]12)c1csc(N)n1,0.00565 h⁻¹
4,CO/N=C(\C(=O)N[C@@H]1C(=O)N2C(C(=O)O)=CCS[C@H]12)c1csc(N)n1 [CEFTIZOXIME],0.114 h⁻¹
5,CS(=O)(=O)OC1=C(C(=O)O)N2C(=O)[C@@H](NC(=O)COc3ccccc3)[C@H]2SC1,1.91 h⁻¹

# Tested on: Haemophilus influenzae
# Experiment: In vitro inhibitory activity against Haemophilus influenza C.L
# Format: functional
# Summary of the method: as §1
row,SMILES,MIC
1,O=C(COc1ccccc1)N[C@@H]1C(=O)N2C(C(=O)O)=C(Cl)CS[C@H]12,2 µg/mL
2,CO/N=C(\C(=O)N[C@@H]1C(=O)N2C(C(=O)[O-])=C(C[n+]3ccccc3)CS[C@H]12)c1csc(N)n1,0.06 µg/mL
3,CO/N=C(\C(=O)N[C@@H]1C(=O)N2C(C(=O)O)=CCC[C@H]12)c1csc(N)n1,0.008 µg/mL
4,CO/N=C(\C(=O)N[C@@H]1C(=O)N2C(C(=O)O)=CCS[C@H]12)c1csc(N)n1 [CEFTIZOXIME],0.015 µg/mL
5,CS(=O)(=O)OC1=C(C(=O)O)N2C(=O)[C@@H](NC(=O)COc3ccccc3)[C@H]2SC1,4 µg/mL

# Tested on: Enterobacter cloacae
# Experiment: In vitro inhibitory activity against Enterobacter cloacae EB5
# Format: functional
# Summary of the method: as §1
row,SMILES,MIC
1,O=C(COc1ccccc1)N[C@@H]1C(=O)N2C(C(=O)O)=C(Cl)CS[C@H]12,128 µg/mL
2,CO/N=C(\C(=O)N[C@@H]1C(=O)N2C(C(=O)[O-])=C(C[n+]3ccccc3)CS[C@H]12)c1csc(N)n1,0.06 µg/mL
3,CO/N=C(\C(=O)N[C@@H]1C(=O)N2C(C(=O)O)=CCC[C@H]12)c1csc(N)n1,0.06 µg/mL
4,CO/N=C(\C(=O)N[C@@H]1C(=O)N2C(C(=O)O)=CCS[C@H]12)c1csc(N)n1 [CEFTIZOXIME],0.06 µg/mL
5,CS(=O)(=O)OC1=C(C(=O)O)N2C(=O)[C@@H](NC(=O)COc3ccccc3)[C@H]2SC1,128 µg/mL

# Tested on: Klebsiella pneumoniae
# Experiment: In vitro inhibitory activity against Klebsiella X26
# Format: functional
# Summary of the method: as §1
row,SMILES,MIC
1,O=C(COc1ccccc1)N[C@@H]1C(=O)N2C(C(=O)O)=C(Cl)CS[C@H]12,8 µg/mL
2,CO/N=C(\C(=O)N[C@@H]1C(=O)N2C(C(=O)[O-])=C(C[n+]3ccccc3)CS[C@H]12)c1csc(N)n1,0.03 µg/mL
3,CO/N=C(\C(=O)N[C@@H]1C(=O)N2C(C(=O)O)=CCC[C@H]12)c1csc(N)n1,0.008 µg/mL
4,CO/N=C(\C(=O)N[C@@H]1C(=O)N2C(C(=O)O)=CCS[C@H]12)c1csc(N)n1 [CEFTIZOXIME],0.008 µg/mL
5,CS(=O)(=O)OC1=C(C(=O)O)N2C(=O)[C@@H](NC(=O)COc3ccccc3)[C@H]2SC1,8 µg/mL
